# Source: ChEMBL document CHEMBL4673248, “Discovery and Characterization of BAY 1214784, an Orally Available Spiroindoline Derivative Acting as a Potent and Selective Antagonist of the Human Gonadotropin-Releasing Hormone Receptor as Proven in a First-In-Human Study in Postmenopausal Women” (J Med Chem, 2020)
# pIC50, pKd: −log10 of the molar value. Active and inactive are the calls of the source. The calls are words filed in the database; no cut-off is given here. Square brackets hold non-standard residues; d marks the D form. Peptide text beside a SMILES is read from it. dPhe(4-Cl) = N[C@H](Cc1ccc(Cl)cc1)C(=O)O; d2Nal = N[C@H](Cc1ccc2ccccc2c1)C(=O)O; dCit = NC(=O)NCCC[C@@H](N)C(=O)O; d3Pal = N[C@H](Cc1cccnc1)C(=O)O
# Assays:
# [1] = target: T1, Gonadotropin-releasing hormone receptor (Homo sapiens, UniProt P30968); assay: Antagonist activity at human GnRH receptor expressed in CHO-K1 cells assessed as inhibition of LHRH-induced response preincubated for 20 mins followed by LHRH addition and measured after 60 mins by TR-FRET assay; type: cell-based
# T1 sequence (P30968 whole entry): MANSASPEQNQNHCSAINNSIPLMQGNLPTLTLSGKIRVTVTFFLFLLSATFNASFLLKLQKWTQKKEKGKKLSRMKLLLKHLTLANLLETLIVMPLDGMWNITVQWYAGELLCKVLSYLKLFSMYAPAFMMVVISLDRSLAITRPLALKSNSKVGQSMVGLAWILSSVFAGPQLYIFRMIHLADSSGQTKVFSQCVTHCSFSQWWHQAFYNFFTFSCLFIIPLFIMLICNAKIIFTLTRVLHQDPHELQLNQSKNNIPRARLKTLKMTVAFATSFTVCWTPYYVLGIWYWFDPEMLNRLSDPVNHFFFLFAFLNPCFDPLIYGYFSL
# [2] = target: T2, Gonadotropin-releasing hormone receptor (Rattus norvegicus, UniProt P30969); assay: Antagonist activity at rat GnRH receptor expressed in CHO-K1 cells assessed as inhibition of buserelin-induced response preincubated for 20 mins followed by buserelin addition and measured after 60 mins by TR-FRET assay; type: cell-based
# T2 sequence (P30969 whole entry): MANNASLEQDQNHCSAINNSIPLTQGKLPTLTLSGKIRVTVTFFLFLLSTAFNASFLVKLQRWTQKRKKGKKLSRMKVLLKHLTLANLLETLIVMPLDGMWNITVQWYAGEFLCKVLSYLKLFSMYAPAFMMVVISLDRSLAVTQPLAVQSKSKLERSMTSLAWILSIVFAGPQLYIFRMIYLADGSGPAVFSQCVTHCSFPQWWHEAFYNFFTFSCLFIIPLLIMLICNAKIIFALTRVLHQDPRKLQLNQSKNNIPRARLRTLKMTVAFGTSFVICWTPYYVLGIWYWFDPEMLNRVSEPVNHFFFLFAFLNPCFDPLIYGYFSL
# Summary of the method: (§1)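 Frozen rat-receptor cells: thawed, seeded overnight in serum-containing Ham's F12, Accutase-harvested, resuspended in serum-free medium with IP1-d2, 1 h at 37 °C. 1.0 × 10^4 cells/well, 20 min compound preincubation at rt, then 1× EC80 LHRH or buserelin in HEPES stimulation buffer pH 7.4 for 60 min at 37 °C. Tb-anti-IP1 lysis (1:38), HTRF read 60 min later.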
# [3] = target: T2, Gonadotropin-releasing hormone receptor; assay: Antagonist activity at rat GnRH receptor expressed in CHO-K1 cells assessed as inhibition of LHRH-induced response preincubated for 20 mins followed by LHRH addition and measured after 60 mins by TR-FRET assay; type: cell-based; summary of the method: as §1
# [4] = target: T1, Gonadotropin-releasing hormone receptor; assay: Antagonist activity at human GnRH receptor expressed in CHO-K1 cells assessed as inhibition of buserelin-induced response preincubated for 20 mins followed by buserelin addition and measured after 60 mins by TR-FRET assay; type: cell-based
# [5] = Intrinsic clearance in Han Wistar rat hepatocytes at 1 uM measured up to 90 mins by LC/MS/MS analysis; type: ADME, cell-based, Hepatocyte; conditions: Han Wistar, read-out: CLH (converted)
# [6] = Half life in Wistar rat at 0.5 mg/kg, iv by LC-MS/MS analysis; type: ADME, organism-based; conditions: in vivo
# [7] = Clearance in Wistar rat at 0.5 mg/kg, iv by LC-MS/MS analysis; type: ADME, organism-based; conditions: Wistar, in vivo
# [8] = target: T3, Gonadotropin-releasing hormone receptor (Homo sapiens) (UniProt P30968); assay: Inhibition of Tag-lite green-labeled agonist binding to terbium fluorophore-labeled human N-terminal SNAP-tag GnRh receptor expressed in HEK293 cells assessed as association rate constant by TR-FRET assay; type: cell-based; conditions: filed as antagonist
# T3 sequence (whole entry): T1 sequence (P30968 whole entry)
# Summary of the method: (§2)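 Kinetic competition at rt: tracer at 10 nM final with compound, Tb-hGnRH-R cells injected in the reader. TR-FRET read at time zero and every 21 s. Baseline-subtracted traces fitted with the Motulsky–Mahan competitive kinetics model. At least two independent experiments, two replicates each.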
# [9] = target: T1, Gonadotropin-releasing hormone receptor; assay: Inhibition of Tag-lite green-labeled agonist binding to terbium fluorophore-labeled human N-terminal SNAP-tag GnRh receptor expressed in HEK293 cells assessed as equilibrium dissociation constant by TR-FRET assay; type: cell-based
# Rattus norvegicus = assay: Suppression of ovariectomized-induced increase in plasma luteinizing hormone level in Wistar Han rat at 0.1 mg/kg, sc measured up to 24 hrs; type: functional, organism-based; conditions: time hrs <=24
# [10] = target: T3, Gonadotropin-releasing hormone receptor (Homo sapiens); assay: Inhibition of Tag-lite green-labeled agonist binding to terbium fluorophore-labeled human N-terminal SNAP-tag GnRh receptor expressed in HEK293 cells assessed as residence time by TR-FRET assay; type: cell-based; conditions: filed as antagonist; summary of the method: as §2
# [11] = target: T1, Gonadotropin-releasing hormone receptor; assay: Inhibition of Tag-lite green-labeled agonist binding to terbium fluorophore-labeled human N-terminal SNAP-tag GnRh receptor expressed in HEK293 cells assessed as dissociation constant by TR-FRET assay; type: cell-based
# [12] = target: T3, Gonadotropin-releasing hormone receptor (Homo sapiens); assay: Inhibition of Tag-lite green-labeled agonist binding to terbium fluorophore-labeled human N-terminal SNAP-tag GnRh receptor expressed in HEK293 cells assessed as dissociation rate constant by TR-FRET assay; type: cell-based; conditions: filed as antagonist; summary of the method: as §2
SMILES,pIC50 [1],pIC50 [4],further results
COc1ccc(S(=O)(=O)N2c3ccc(C(=O)NCc4ccccc4Cl)cc3C(C)(C)C2C)cc1 (racemic),6.44,5.18,pIC50 [2]: 5.31; pIC50 [3]: 5.85
CC1N(S(=O)(=O)c2ccc(F)cc2)c2ccc(C(=O)NCc3ccccc3Cl)cc2C12CCNCC2 (stereo in doubt),7.00,6.76,CLint scaled at 1 µM [5]: 33.3 mL/min/kg; pIC50 ([3]; cho-k1): 7.57; half-life [6]: 8.1 h; clearance [7]: 23.3 mL/min/kg
CC(=O)N[C@H](Cc1ccc2ccccc2c1)C(=O)N[C@H](Cc1ccc(Cl)cc1)C(=O)N[C@H](Cc1cccnc1)C(=O)N[C@@H](CO)C(=O)N[C@@H](Cc1ccc(O)cc1)C(=O)N[C@H](CCCNC(N)=O)C(=O)N[C@@H](CC(C)C)C(=O)N[C@@H](CCCNC(=N)N)C(=O)N1CCC[C@H]1C(=O)N[C@H](C)C(N)=O [CETRORELIX] (Ac-[d2Nal][dPhe(4-Cl)][d3Pal]SY[dCit]LRP[dA]-NH2),,,K [8]: 3.57 10^6/M/s; pKd [9]: 9.87; Activity (Rattus norvegicus): Active; TIME [10]: 0.583 h; pKd [11]: 11.77; K [12]: 1 10^-5/s
O=C(NCc1ccc(C(F)(F)F)cn1)c1ccc2c(c1)C1(CCS(=O)(=O)CC1)C(C1CC1)N2S(=O)(=O)c1ccc(F)cc1 (racemic),6.80,6.38,
CC(=O)N1CCC2(CC1)c1cc(C(=O)NCc3ccccc3Cl)ccc1N(S(=O)(=O)c1ccc(C(F)(F)F)cc1)C2C (racemic),< 4.70,4.86,
O=C(Nc1ccc2c(c1)C1(CCC(O)CC1)C(C1CC1)N2S(=O)(=O)c1ccc(F)cc1)c1cccnc1 (stereo unspecified),7.59,7.21,
O=C(Nc1ccc2c(c1)C1(CCSCC1)C(C1CC1)N2S(=O)(=O)c1ccc(F)cc1)c1cccnc1 (racemic),7.32,6.88,
CC(=O)N1CCC2(CC1)c1cc(C(=O)NCc3ccccc3Cl)ccc1N(S(=O)(=O)c1ccc(F)cc1)C2CCO (racemic),6.23,5.94,
CC(=O)N1CCC2(CC1)c1cc(C(=O)NCc3ccccc3Cl)ccc1N(S(=O)(=O)c1cccnc1)C2C (racemic),6.86,6.57,
O=C(NCc1ncc(C(F)(F)F)cc1F)c1ccc2c(c1)C1(CCS(=O)(=O)CC1)C(C1CC1)N2S(=O)(=O)c1ccc(F)cc1 (racemic),7.08,6.61,
CC(=O)N1CCC2(CC1)c1cc(C(=O)NCc3ccccc3Cl)ccc1N(S(C)(=O)=O)C2C (racemic),5.00,4.74,
O=C(NCc1ncc(F)cc1Cl)c1ccc2c(c1)C1(CCS(=O)(=O)CC1)C(C1CC1)N2S(=O)(=O)c1ccc(F)cc1 (racemic),7.19,6.84,
CC(=O)N1CCC2(CC1)c1cc(C(=O)NCc3ccccc3Cl)ccc1N(S(=O)(=O)c1ccc(F)cc1)C2C (stereo in doubt; form 1),< 4.70,< 4.70,
